# Sampled rows, rich in hits. Any-hit rate of the full collection: about 2.3%.
# SKN-1 block – inhibitors of C. elegans SKN-1; C. elegans VP596 Pgst-4::GFP/RFP ratio, acrylamide-induced, 24 h; 360,000 tested, 0.49% active; inhibition, % at 21.8 µM; AID 624304;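 active = interference check ratio from 0.5 to 1.5 plus GFP to RFP signal ratio inhibition reaching or exceeding a fixed threshold, cut at about 30% in these data, passing the limit was not always enough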
# ATG4B inhibitor – inhibitors of human ATG4B cysteine protease; AID 504462; 340,000 tested, 0.51% active; ATG4B cleavage of LC3-PLA2, NBD-HPC fluorescence, 1 h; Q9Y4P1; inhibition, % at 8.33 µM; in the data active = inhibition above about 40%
# Target sequence (Q9Y4P1 whole entry, looked up): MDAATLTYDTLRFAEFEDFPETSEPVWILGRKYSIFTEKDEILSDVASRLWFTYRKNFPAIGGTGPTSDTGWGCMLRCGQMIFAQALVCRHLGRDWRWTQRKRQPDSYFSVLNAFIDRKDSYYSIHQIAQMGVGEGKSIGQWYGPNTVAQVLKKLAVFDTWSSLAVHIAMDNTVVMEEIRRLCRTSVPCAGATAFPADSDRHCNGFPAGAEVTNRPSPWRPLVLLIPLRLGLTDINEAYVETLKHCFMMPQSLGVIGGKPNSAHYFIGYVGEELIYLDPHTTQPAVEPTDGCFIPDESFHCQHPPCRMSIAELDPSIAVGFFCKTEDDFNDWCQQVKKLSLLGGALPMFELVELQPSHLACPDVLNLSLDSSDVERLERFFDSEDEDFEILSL
# MT1-MMP act inh – inhibitors of human MT1-MMP activation. 360,000 tested, 0.061% active. HT1080 RFP-PRO-GFP cells, GFP/RFP ratio fluorescence, overnight; percent of plate control window, DMSO zero. GFP/RFP ratio change, % at 20 µM. P50281;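 active = GFP/RFP ratio change of at least 30% with cell ATP level not reduced by more than half and red fluorescence within 50% of control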
#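 Material – HT1080 RFP-PRO-GFP cells · Control set – DMSO wells and RFP-L50D-GFP cells · Incubation – overnight cell settling, then overnight compound exposure, 37 °C, 5% CO2 · Compound dosing – single-point 20 µM compound, 1% DMSO · Read-out – GFP/RFP fluorescence ratio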
# MPTP inh – blocks calcium-induced mitochondrial swelling; 360,000 tested, 1.4% active; inhibition, % at 10 µM; isolated mouse mitochondria, Ca2+ swelling absorbance, 30 min;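 active = inhibition of 50% or more, scaled per plate between neutral and stimulator controls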;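 also: 0% = DMSO wells given calcium and 100% = 1 mM EGTA wells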
# ATG4B confirm – confirmation of human ATG4B inhibitors; shares compounds with ATG4B inhibitor; ATG4B protease fluorescent substrate cleavage assay; AID 504757; inhibition, % at 8.33 µM; 320 tested, 92% active; in the data active = inhibition above about 39%
# PLA2 ctr – counter-screen for ATG4B inhibitors: human phospholipase A2 | inhibition, % at 8.33 µM | shares compounds with ATG4B inhibitor | purified PLA2, NBD-C6-HPC fluorescence, 45 min | 1,600 tested, 66% active; in the data active = inhibition above about 50%
# Target sequence (P04054 whole entry, looked up): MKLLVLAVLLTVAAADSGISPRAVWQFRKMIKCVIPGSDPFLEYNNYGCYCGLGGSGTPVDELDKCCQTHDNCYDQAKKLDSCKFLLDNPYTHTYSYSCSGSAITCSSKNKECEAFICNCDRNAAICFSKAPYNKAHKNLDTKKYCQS
# * marks the source's active call; other numbers are inactive results; nt = no result given.
SMILES,SKN-1 block,ATG4B inhibitor,MT1-MMP act inh,MPTP inh,PLA2 ctr,others
O=C(C1CCN(S(=O)(=O)c2c(Cl)cccc2Cl)CC1)N1CCCC1,35.4*,9.2,1.3,-0.7,nt,
O=C(NN=C1CCCCCC1)c1cn(-c2ccccc2)nc1-c1ccccc1,18.1,43.4*,7.5,4.5,3.3,ATG4B confirm=62.1*
Cc1ccc(CNC(=O)Nc2ccccc2)cc1,14.9,4.9,4.7,-2.4,nt,
Oc1ccccc1C1SC(c2ccccc2O)SC(c2ccccc2O)S1 (stereo not drawn),19.1,62.7*,8.4,8.9,46.7,
COc1ccc(S(=O)(=O)N2CCC(C(=O)N3CCc4ccccc4C3)CC2)cc1C,2.3,56.5*,-0.1,0.5,50.0*,
Cc1c(C(=O)Nc2ccc(-c3nnc4n3CCCCC4)cc2)oc2c1ccc1ccccc12,9.8,45.2*,-4.2,1.8,59.7*,
Cc1cccc(C)c1NC(=O)C(C)Sc1nnc(C)n1CC1CCCO1 (stereo not drawn),9.0,-4.8,-1.2,-0.6,nt,
COc1ccc(Nc2cc(C)c3c(O)cccc3n2)cc1,21.8,-3.4,1.5,35.9,nt,
COc1ccc(C)cc1S(=O)(=O)N(CC(=O)Nc1cccc([N+](=O)[O-])c1)c1ccc(C)c(C)c1,7.6,88.1*,0.5,10.2,90.2*,
O=C(COC(=O)c1cccc(S(=O)(=O)NCc2ccccc2)c1)c1ccccc1,-1.0,47.0*,4.9,0.4,54.8*,
COc1ccc(CNC(=O)CN(CC2CCCO2)C(=O)CNS(=O)(=O)c2ccc(F)cc2)cc1 (stereo not drawn),9.7,1.1,0.2,0.5,nt,
Cc1ccc(C(=O)Nc2ncc(Cc3ccccc3)s2)o1,14.1,42.9*,1.2,-3.9,64.0*,
O=C1c2ccccc2C(=O)N1C/C=C/c1ccccc1,0.6,-7.3,-0.4,8.0,nt,
COC1=CC(=O)c2c(ccc3ncnc(N)c23)C1=O,20.9,62.0*,-102.3,-1.1,-12.0,ATG4B confirm=48.7*
O=C(c1cc(C2CC2)nc2ccccc12)N1N=C(C(F)F)CC1(O)C(F)F (stereo not drawn),-8.0,8.2,4.8,15.9,nt,
CC(=O)Oc1ccc(Cn2c(C)c(C(=O)NCCC#N)sc2=O)cc1,-2.4,nt,4.2,-0.2,nt,
CCC[C@H](CN[C@@H](CNC)[C@H](C)CC)NCCc1cc(C(F)(F)F)cc(C(F)(F)F)c1,-7.3,-6.5,-3.4,10.4,nt,
CCNc1nn2ccccc2c1/C=C(\C#N)C(=O)OCC,-24.0,-1.6,-3.1,0.0,nt,
Cc1noc(C)c1CSc1nc2ccccc2c(=O)n1-c1ccc(Cl)cc1,3.8,70.6*,-6.2,0.4,70.3*,
Cc1ccc(N(CC(=O)Nc2ccc(S(=O)(=O)N3CCOCC3)cc2)S(C)(=O)=O)cc1C,28.6,-13.2,-2.7,-0.3,nt,
COc1cccc(CN2CCC2(C)C(=O)NCc2cccc(C(F)(F)F)c2)c1OC (stereo not drawn),13.9,nt,1.7,0.7,nt,
CCCC(=O)Nc1ccc(N2CCN(C(=O)c3cccs3)CC2)cc1,10.1,-3.3,-1.2,-1.8,nt,
Cc1ccn2c(Nc3ccccc3C)c(-c3ccncc3)nc2c1,2.4,-2.1,2.0,-0.9,nt,
CCCCn1nnnc1C(c1ccccc1)N1CCN(c2ccc(C)cc2)CC1 (stereo not drawn),-12.2,nt,2.0,1.1,nt,
NC(=O)c1ccc(NCCc2ccccc2)c([N+](=O)[O-])c1,-14.0,48.6*,3.2,-1.8,66.3*,
SMILES,SKN-1 block,ATG4B inhibitor,MT1-MMP act inh,MPTP inh,PLA2 ctr,others
CC1=NN(c2ccccc2)C(=O)/C1=C\C=C1\N(C)c2ccccc2C1(C)C,37.8*,18.6,4.8,0.3,nt,
Cc1cccc(NC(=O)c2cccc(C(=O)Nc3cccc(C)n3)c2)n1,3.4,-5.1,-3.2,-0.2,nt,
CCn1c(C)c(C2=CCN(S(=O)(=O)c3ccccc3)CC2)c2ccccc21,53.7*,-2.5,0.4,0.7,nt,
Cn1c(N=Nc2ccccc2)nc2ccccc21,39.6*,-3.6,1.9,-1.4,nt,
Cc1ccc(NC(=O)C2(C)CCCN(C(C)C)C2)cc1C (stereo not drawn),-2.7,nt,2.5,0.4,nt,
CC(=O)Nc1ccc(Sc2ccc([N+](=O)[O-])o2)cc1,-0.8,-5.7,-9.9,-2.3,nt,
O=S(=O)(c1cccs1)N1CCN(c2ccccc2Cl)CC1,4.5,44.9*,0.1,-0.6,63.6*,
Cc1ccc(-n2nnnc2SCC(=O)Nc2ccccc2-c2ccccc2)cc1C,16.2,52.4*,0.4,6.9,47.6,
COc1cc(NCCCCC(C)N)c2nccc(C)c2c1 (stereo not drawn),35.9*,nt,-12.9,1.7,nt,
CC(=O)c1c(C)[nH]c(C(=O)Nc2cccc(C#N)c2)c1C,-1.9,2.3,7.2,2.8,nt,
CN(CC(=O)Nc1ccc(S(=O)(=O)N2CCCC2)cc1)Cc1ccc(Cl)cc1Cl,-8.4,-13.3,-5.0,5.8,nt,
CC(=O)c1ccc(NC(=S)Nc2cccc(S(=O)(=O)Nc3c(C)n(C)n(-c4ccccc4)c3=O)c2)cc1,-8.4,-11.8,1.6,-1.9,nt,
Cc1cccc(/C=C/c2onc(C)c2S(=O)(=O)N2CCC(C(=O)N3CCCCCC3)CC2)c1,-7.0,40.4*,-16.8,1.7,52.4*,
COC(=O)c1ccc(C(=O)Nc2ccc(F)cc2)cc1,-1.4,-13.5,5.1,-1.7,nt,
Nc1c(C(=O)Nc2ccccc2F)sc2nc(-c3ccco3)ccc12,19.6,47.5*,-4.6,-1.5,2.9,
CCN(CC)C(=O)C1=C(C)N(Cc2ccc(F)cc2)C(=O)C(CC(=O)NCCN2CCOCC2)C1 (stereo not drawn),-14.4,nt,2.7,0.0,nt,
N#Cc1ccccc1NC(=O)c1ccc2c(Cl)c3c(nc2c1)CCCC3,-0.2,47.8*,nt,0.8,48.8,
CCCCCCCCN1C(=O)[C@H](CC(=O)NCCCC)C[C@@]2(C(=O)OC)CC(C)(C)CC=C12,3.6,nt,-16.1,-2.5,nt,
CN1C(=O)/C(=C/C=C2\SCCN2C)N(C)C1=S,47.4*,8.1,25.7,-0.6,nt,
O=C(CC1S/C(=N/N=C/c2cccs2)NC1=O)Nc1ccc(Cl)c(Cl)c1 (stereo not drawn),-6.0,61.2*,-7.1,-2.3,11.7,ATG4B confirm=58.5*
Cc1nc(S/C(=C\c2ccc(OCc3ccccc3Cl)cc2)C(=O)O)n[nH]1,29.5,94.0*,1.3,-2.1,83.2*,
Cc1ccc(C2CC(C(F)F)n3ncc(C(=O)Nc4cnn(Cc5ccccc5C)c4)c3N2)cc1 (stereo not drawn),-21.0,53.7*,-5.6,-3.5,71.3*,
CC(C)c1ccc(/C=C/C(=O)N2CCc3ccccc3C2)cc1,7.5,58.6*,0.3,5.8,62.9*,
O=C(CCN1C(=O)/C(=C\c2cccs2)SC1=S)Nc1ccc(C(=O)O)cc1,13.2,-6.5,-10.3,-1.4,nt,
CCN(CC)CC(=O)Nc1sc(C)c(C)c1C(=O)c1ccc(C)cc1,3.1,2.0,-4.8,0.6,nt,

# Bioassay records (PubChem BioAssay)
